This is an account of results in ChEMBL document CHEMBL3102781, “Synthesis and activity of substituted heteroaromatics as positive allosteric modulators for α4β2α5 nicotinic acetylcholine receptors” (Bioorg Med Chem Lett, 2014).

Data set [1] is described as follows: Plasma concentration in mouse at 10 mg/kg, ip after 2 hrs. It is filed as ADME, organism-based. Also on record: dose 10 mg/kg, route intraperitoneal. In short, it runs like this:
(§1)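 Mice were given 10 mg/kg by intraperitoneal injection. Plasma and brain drug levels were measured 2 h after dosing.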

For data set [2], the target named is Neuronal acetylcholine receptor; alpha4/beta2 (Homo sapiens, UniProt P17787+P43681). In words: Positive allosteric modulation of human alpha4beta2 nACHR expressed in HEK-tsA201 cells assessed as potentiation of nicotine-induced current preincubated for 15 mins followed by nicotine-treatment by fluorometric analysis. It is filed as cell-based. The method, boiled down: (§2)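 Human AChR subtypes were stably expressed in HEK tsA201 cells grown in DMEM with 10% FBS at 37 °C. Plating was 150,000/well for lines without α5 and 200,000/well for α5 lines, on poly-D-lysine plates. β2-containing lines were incubated 20 h at 29 °C before testing. Serial dilutions of compound were added 15 min before nicotine. Membrane-potential fluorescence was read on a FLEXstation, with 3–4 wells per point and a Hill equation fit.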

Data set [3] has as its target Nicotinic acetylcholine receptor alpha3/beta4/alpha5 (Homo sapiens) (UniProt P30926+P32297+P30532). The data set is described as follows: Positive allosteric modulation of human alpha3beta4alpha5 nACHR expressed in HEK-tsA201 cells assessed as potentiation of nicotine-induced current preincubated for 15 mins followed by nicotine-treatment by fluorometric analysis. The class given is cell-based. The method, boiled down: as §2

The test system of data set [4] is Mus musculus. In words: AUC in mouse at 2 mg/kg, po. Further details: dose 2 mg/kg, route oral. As to conditions: in vivo. It is filed as ADME, organism-based, Plasma. In short, it runs like this:
(§3)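 Mouse pharmacokinetics. Each compound was dosed 1 mg/kg IV and 2 mg/kg PO. From these the following were derived: clearance, half-life, PO AUC, PO Cmax, volume of distribution and oral bioavailability (F%).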

In data set [5] the target is T1, Nicotinic acetylcholine receptor alpha4/beta2/alpha5 (Homo sapiens) (UniProt P17787+P43681+P30532). In words: Agonist activity at human alpha4beta2alpha5 nACHR expressed in HEK-tsA201 cells by fluorometric analysis. The class given is cell-based.
In data set [6] the target is T1, Nicotinic acetylcholine receptor alpha4/beta2/alpha5 (Homo sapiens). In words: Positive allosteric modulation of human alpha4beta2alpha5 nACHR expressed in HEK-tsA201 cells assessed as potentiation of nicotine-induced current preincubated for 15 mins followed by nicotine-treatment by fluorometric analysis relative to NS9283. The class given is cell-based. In short, it runs like this: as §2

Data set [7] has the same target. In words: Positive allosteric modulation of human alpha4beta2alpha5 nACHR expressed in HEK-tsA201 cells assessed as potentiation of nicotine-induced current at 1 uM preincubated for 15 mins followed by nicotine-treatment by fluorometric analysis. It is filed as cell-based. The method, boiled down:
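In human α4β2α5 AChR HEK tsA201 cells (200,000/well, 20 h at 29 °C before testing), compound was added 15 min before nicotine. Potentiation of the nicotine response was read by membrane-potential fluorescence on a FLEXstation, with 3–4 wells averaged per point.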

Data set [8] concerns the target Nicotinic acetylcholine receptor alpha4/beta2/alpha5 (Homo sapiens, UniProt P17787+P30532+P43681). In words: Positive allosteric modulation of human alpha4beta2alpha5 nACHR expressed in HEK-tsA201 cells assessed as potentiation of nicotine-induced current preincubated for 15 mins followed by nicotine-treatment by fluorometric analysis. It is filed as cell-based. The method, boiled down:
as §2

Data set [9] addresses Neuronal acetylcholine receptor; alpha3/beta4 (Homo sapiens) (UniProt P30926+P32297). In words: Positive allosteric modulation of human alpha3beta4 nACHR expressed in HEK-tsA201 cells assessed as potentiation of nicotine-induced current preincubated for 15 mins followed by nicotine-treatment by fluorometric analysis. The class given is cell-based. In short, it runs like this:
as §2

Data set [10] has as its system Mus musculus. In words: Volume of distribution in mouse at 1 mg/kg, iv and 2 mg/kg, po. It is filed as ADME, organism-based. As to conditions: in vivo. In short, it runs like this:
as §3

A short description of data set [11]: Cmax in mouse at 2 mg/kg, po. It is filed as ADME, organism-based. Further details: dose 2 mg/kg, route oral. The settings on record: in vivo. In short, it runs like this:
as §3

Data set [12] can be described thus: Drug uptake in mouse brain at 10 mg/kg, ip after 2 hrs. The class given is ADME, organism-based. Also on record: dose 10 mg/kg, route intraperitoneal. As to conditions: read-out: Drug uptake. In short, it runs like this: as §1
The target in data set [13] is Nicotinic acetylcholine receptor alpha3/beta2/alpha5 (Homo sapiens) (UniProt P17787+P32297+P30532). The data set is described as follows: Positive allosteric modulation of human alpha3beta2alpha5 nACHR expressed in HEK-tsA201 cells assessed as potentiation of nicotine-induced current preincubated for 15 mins followed by nicotine-treatment by fluorometric analysis. It is filed as cell-based. In short, it runs like this: as §2

Data set [14] can be described thus: Half life in mouse at 1 mg/kg, iv and 2 mg/kg, po. The class given is ADME, organism-based. The settings on record: in vivo. The method, boiled down: as §3
Data set [15] deals with Neuronal acetylcholine receptor; alpha3/beta2 (Homo sapiens) (UniProt P17787+P32297). The data set is described as follows: Positive allosteric modulation of human alpha3beta2 nACHR expressed in HEK-tsA201 cells assessed as potentiation of nicotine-induced current preincubated for 15 mins followed by nicotine-treatment by fluorometric analysis. It is filed as cell-based. The method, boiled down:
as §2

Data set [16] relates to Mus musculus. In words: Oral bioavailability in mouse at 2 mg/kg. The class given is ADME, organism-based. As to conditions: in vivo. The method, boiled down:
as §3

Molecules are shown by their SMILES. pEC50: −log10 of the molar value. Activity calls are given as the source filed them. The rule behind the calls is not given here.

Sequence of Nicotinic acetylcholine receptor alpha4/beta2/alpha5 (P17787 whole entry): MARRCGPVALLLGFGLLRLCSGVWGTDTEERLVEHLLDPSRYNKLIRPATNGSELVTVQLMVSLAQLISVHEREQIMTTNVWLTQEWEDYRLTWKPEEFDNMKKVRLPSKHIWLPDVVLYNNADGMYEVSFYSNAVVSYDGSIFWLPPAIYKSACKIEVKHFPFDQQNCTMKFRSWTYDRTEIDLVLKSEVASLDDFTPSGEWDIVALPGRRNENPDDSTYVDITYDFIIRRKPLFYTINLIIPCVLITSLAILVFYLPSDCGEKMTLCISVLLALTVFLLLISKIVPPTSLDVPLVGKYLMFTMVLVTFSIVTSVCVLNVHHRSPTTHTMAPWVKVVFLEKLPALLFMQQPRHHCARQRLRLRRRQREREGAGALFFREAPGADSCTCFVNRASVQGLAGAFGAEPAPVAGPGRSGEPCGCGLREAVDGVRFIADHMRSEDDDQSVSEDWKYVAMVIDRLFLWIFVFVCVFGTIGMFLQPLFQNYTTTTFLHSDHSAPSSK
Sequence of Nicotinic acetylcholine receptor alpha4/beta2/alpha5 (P43681 whole entry): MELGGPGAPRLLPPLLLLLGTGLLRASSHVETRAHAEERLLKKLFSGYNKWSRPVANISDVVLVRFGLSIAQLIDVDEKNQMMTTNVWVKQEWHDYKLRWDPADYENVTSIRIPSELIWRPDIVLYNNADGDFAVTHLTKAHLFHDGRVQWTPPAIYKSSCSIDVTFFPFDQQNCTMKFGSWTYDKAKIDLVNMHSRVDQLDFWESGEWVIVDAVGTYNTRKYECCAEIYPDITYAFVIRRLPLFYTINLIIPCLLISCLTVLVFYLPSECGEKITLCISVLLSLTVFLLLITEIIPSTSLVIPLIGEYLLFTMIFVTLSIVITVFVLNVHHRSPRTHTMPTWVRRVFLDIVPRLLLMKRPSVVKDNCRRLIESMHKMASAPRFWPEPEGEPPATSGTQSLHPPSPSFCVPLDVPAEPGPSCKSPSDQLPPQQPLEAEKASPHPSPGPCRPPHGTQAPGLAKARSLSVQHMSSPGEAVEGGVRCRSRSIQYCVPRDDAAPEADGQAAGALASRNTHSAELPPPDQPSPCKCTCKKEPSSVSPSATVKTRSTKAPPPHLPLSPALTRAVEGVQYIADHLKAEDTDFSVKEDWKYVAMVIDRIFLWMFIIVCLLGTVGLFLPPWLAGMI
Sequence of Nicotinic acetylcholine receptor alpha4/beta2/alpha5 (P30532 whole entry): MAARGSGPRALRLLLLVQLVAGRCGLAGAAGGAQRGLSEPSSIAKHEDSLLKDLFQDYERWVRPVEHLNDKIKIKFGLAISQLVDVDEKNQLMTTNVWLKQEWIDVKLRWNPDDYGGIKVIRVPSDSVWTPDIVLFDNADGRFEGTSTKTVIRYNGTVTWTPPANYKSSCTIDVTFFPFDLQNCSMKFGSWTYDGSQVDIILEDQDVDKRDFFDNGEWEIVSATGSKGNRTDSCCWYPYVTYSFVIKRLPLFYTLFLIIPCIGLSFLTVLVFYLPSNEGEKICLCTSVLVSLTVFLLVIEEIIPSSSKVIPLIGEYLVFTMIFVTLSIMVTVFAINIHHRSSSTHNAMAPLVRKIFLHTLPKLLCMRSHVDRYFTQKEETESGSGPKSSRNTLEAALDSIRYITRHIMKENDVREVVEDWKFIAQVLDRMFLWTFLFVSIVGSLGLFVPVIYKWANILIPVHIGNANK

As usually defined, the AUC is the area under the concentration-time curve, a measure of exposure. Read a high AUC as more exposure. For orientation: pEC50 means the EC50 on a negative log10 scale, so that one unit is a factor of ten. As a reminder, the Cmax is the peak of the concentration-time curve. For orientation: half-life means the time in which the quantity being followed falls by half. As for `N#Cc1cccc(-n2nnc(-c3cccnc3)n2)c1`, the concentration at 2 h in [1] worked out at 11 µM; in [12] it was 4.4 µM. Moreover, the outcome in [2] was Active. Moreover, the outcome in [3], in [5], in data set [9], in data set [13] and in [15] was inactive. In [4], this compound showed an AUC of 21 µM·h. Further, in data set [6], the Emax turned out to be 2.5. Also, in data set [7], the Activity was over 50%. In data set [8], the pEC50 was 5.70. In data set [10], the Vd came to 2.7 L/kg. Besides, the Cmax in [11] was determined as 4.1 µM. The compound also showed a half-life in data set [14] of 54 min. This compound also showed a F in data set [16] of 100%.
